From paper PMC2761948 (Journal of medicinal chemistry, 2009)

Key:
[1] = test system: 4T1 cells; assay: F-actin immunostaining; type: cell-based, mouse; settings: 4-h exposure
In short: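 Cells grown overnight on coverslips, then exposed to test compound for 4 h in 2% FBS RPMI 1640. They were fixed in 3.7% formaldehyde, permeabilised 1 h (PBS, 0.1% Triton X-100, 0.1% BSA) and stained 30 min with Alexa Fluor 488 phallotoxin, with DAPI counterstain. Confocal imaging (488/543 nm excitation); fluorescence intensity expressed as % of untreated control.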

[2] = test system: 4T1 cells; assay: Migration assay; type: cell-based, mouse
In short: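 Trypsinised 4T1 cells (5 × 10^4) in 0.2% FBS RPMI with test compound were placed in Transwell inserts (12-μm pore polycarbonate) for 30 min at 37 °C. Inserts then moved to wells with 10% FBS RPMI for 24 h. Migrated and non-migrated cells were crystal violet-stained and methanol-solubilised separately; A570 read. Background-corrected % migration normalised to vehicle; mean ± SD, n = 3.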

[3] = test system: 4T1 metastatic breast cancer cells; assay: Adhesion assay, 4T1 cells to Matrigel-coated surface; type: cell-based, mouse; settings: read-out: IC50, inhibition of 4T1 cell adhesion
[4] = test system: MCF-7 breast cancer cells; assay: Adhesion assay, MCF-7 cells to Matrigel-coated surface; type: cell-based, human; settings: at 100 μM
In short: (§1)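 Wells coated with 12% (v/v) Matrigel for 1 h at 37 °C, washed with 0.1% BSA-RPMI, then blocked with 0.5% BSA-RPMI for 60 min. Cells were pretreated with test compound for 60 min at 37 °C, seeded at 2 × 10^4 per well, and left to adhere for 30 min. Adherent cells were fixed in formalin, stained with crystal violet and solubilised in 2% SDS; A570 read. Mean ± SD, n = 3.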

[5] = test system: focal adhesion kinase (FAK); assay: FAK immunostaining and Western blotting; type: cell-based, mouse; settings: 1 h; for FAK degradation (Western blotting): 4T1 cells
In short: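 4T1 cells treated for 1 h with test compound or DMSO. For focal adhesion sites, cells were fixed and immunostained with anti-FAK antibody (2.5 μM test compound, 5 μM comparator). For FAK stability, each agent was given at 5 μM and cell lysates were immunoblotted with anti-FAK monoclonal antibody.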

[6] = test system: SKBR3 breast cancer cells; assay: Adhesion assay, SKBR3 cells to Matrigel-coated surface; type: cell-based, human; settings: at 100 μM
In short: as §1

Compound: Cc1c(C)c2c(c(C)c1OCC(=O)O)CC[C@](C)(CCCC(C)CCCC(C)C)O2 (stereo partly shown) [Compound 6, [2-(4,8-Dimethyl-nonyl)-2,5,7,8-tetramethyl-chroman-6-yloxy]-acetic acid]
- effect on actin stress fiber and lamellipodia formation ([1]; 10 μM): rapid dissolution of stress fiber and impairment of lamellipodia formation
- inhibition of serum-induced 4T1 cell migration ([2]; at 5 μM): effective in inhibiting cell migration

Compound: α-tocopheryl succinate [Compound 1, reference compound]
- IC50 [3]: 10 µM
- suppression of MCF-7 cell adhesion [4]: ineffective
- FAK degradation (Western blotting) ([5]; 5 μM): less evident or not appreciable
- effect on focal adhesion sites (anti-FAK immunostaining) ([5]; 5 μM, negative control): typical punctate pattern
- effect on actin stress fiber ([1]; 50 μM): remained largely intact
- inhibition of serum-induced 4T1 cell migration ([2]; at 50 μM): little effect
- suppression of SKBR3 cell adhesion [6]: ineffective

Compound: Cc1c(C)c2c(c(C)c1OC(=O)CCC(=O)O)CC[C@](C)(/C=C/CC(C)CCCC(C)C)O2 (stereo partly shown) [Compound 4, Succinic acid mono-[2-(4,8-dimethyl-non-1-enyl)-2,5,7,8-tetramethyl-chroman-6-yl] ester]
- inhibition of serum-induced 4T1 cell migration ([2]; at 5 μM): effective in inhibiting cell migration

Compound: Cc1c(C)c2c(c(C)c1OCC(=O)O)CC[C@](C)(/C=C/CC(C)CCCC(C)C)O2 (stereo partly shown) [Compound 5, [2-(4,8-Dimethyl-non-1-enyl)-2,5,7,8-tetramethyl-chroman-6-yloxy]-acetic acid]
- effect on focal adhesion sites (anti-FAK immunostaining) ([5]; 2.5 μM): loss of focal adhesion sites
- FAK degradation (Western blotting) ([5]; 5 μM): induced FAK degradation
- effect on actin stress fiber and lamellipodia formation ([1]; 5 μM): rapid dissolution of stress fiber and impairment of lamellipodia formation
- inhibition of serum-induced 4T1 cell migration ([2]; at 5 μM): effective in inhibiting cell migration

Compound: Cc1c(C)c2c(c(C)c1OC(=O)CCC(=O)O)CC[C@](C)(CCCC(C)CCCC(C)C)O2 (stereo partly shown) [Compound 2]
- FAK degradation (Western blotting) ([5]; 5 μM): less evident or not appreciable
- inhibition of serum-induced 4T1 cell migration ([2]; at 5 μM): little effect
